This note sets out measurements from ChEMBL document CHEMBL1155485, “Pyrimidine ribonucleotides with enhanced selectivity as P2Y(6) receptor agonists: novel 4-alkyloxyimino, (S)-methanocarba, and 5'-triphosphate gamma-ester modifications” (J Med Chem, 2010).

The target in data set [1] is T1, P2Y purinoceptor 2 (Homo sapiens, UniProt P41231). Kind of data set: Agonist activity at human recombinant P2Y2 receptor expressed in human 1321N1 cells assessed as [3H]inositol phosphate production at 10 uM by scintillation proximity assay. Type of data set: functional, cell-based.
T1 sequence (P41231 whole entry): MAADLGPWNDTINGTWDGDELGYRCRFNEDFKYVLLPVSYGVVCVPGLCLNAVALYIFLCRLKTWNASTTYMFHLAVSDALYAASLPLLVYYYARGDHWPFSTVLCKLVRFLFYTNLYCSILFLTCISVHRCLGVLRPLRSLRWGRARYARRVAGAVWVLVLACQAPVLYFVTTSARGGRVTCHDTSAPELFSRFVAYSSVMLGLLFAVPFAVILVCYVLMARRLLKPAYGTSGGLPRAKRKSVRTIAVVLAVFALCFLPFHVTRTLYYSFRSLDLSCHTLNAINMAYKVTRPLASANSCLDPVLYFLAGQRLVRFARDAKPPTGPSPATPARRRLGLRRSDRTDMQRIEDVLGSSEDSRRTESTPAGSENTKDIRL
Data set [2] deals with T2, P2Y purinoceptor 6 (Homo sapiens, UniProt Q15077). Nature of the data set: Agonist activity at human recombinant P2Y6 receptor expressed in human 1321N1 cells assessed as [3H]inositol phosphate production by scintillation proximity assay. Type of data set: functional, cell-based. A digest of the protocol: (§1)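 Stably transfected 1321N1 astrocytoma cells (human P2Y2, P2Y4 or P2Y6 receptor) seeded at 20,000 cells/well two days before assay; labelled 16 h with myo-[3H]inositol (1.0 μCi) in serum-free inositol-free DMEM. Agonist added in HEPES pH 7.3/HBSS with LiCl (50 mM, fivefold stock), 30 min at 37°C; stopped with ice-cold 50 mM formic acid. [3H]inositol phosphates read by SPA.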
T2 sequence (Q15077 whole entry): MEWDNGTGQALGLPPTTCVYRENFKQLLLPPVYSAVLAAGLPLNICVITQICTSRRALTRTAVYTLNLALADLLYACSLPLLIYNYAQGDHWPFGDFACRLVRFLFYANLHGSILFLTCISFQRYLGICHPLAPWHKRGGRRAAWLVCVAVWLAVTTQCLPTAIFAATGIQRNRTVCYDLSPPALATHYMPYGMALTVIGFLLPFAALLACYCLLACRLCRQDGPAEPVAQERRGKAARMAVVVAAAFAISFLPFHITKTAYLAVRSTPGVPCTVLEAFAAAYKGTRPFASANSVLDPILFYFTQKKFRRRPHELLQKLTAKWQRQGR
Background: Scintillation proximity formats need no separation of bound from free tracer.

A short description of data set [3]: Stability assessed as half life in aqueous acidic solution at pH 1.2 by HPLC. Type of data set: physicochemical. As to conditions: buffer. Summed up:
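Nucleotide (10 μL of 2 mg/mL aqueous stock) mixed with 90 μL of HCl/NaCl buffer pH 1.2 and held at 37°C. Aliquots taken at intervals were diluted tenfold in water or 5 mM TBAP and run on reverse-phase HPLC with a 5 mM TBAP–acetonitrile gradient. Half-life was derived from peak area.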

For data set [4], the target named is T1, P2Y purinoceptor 2. Nature of the data set: Agonist activity at human recombinant P2Y2 receptor expressed in human 1321N1 cells assessed as [3H]inositol phosphate production by scintillation proximity assay. It is filed as functional, cell-based. Summed up: as §1
The species named for data set [5] is Homo sapiens. Nature of the data set: Selectivity ratio of EC50 for human P2Y2 receptor to EC50 for human P2Y6 receptor.
Data set [6] is filed under the species Homo sapiens. Kind of data set: Selectivity ratio of EC50 for human P2Y4 receptor to EC50 for human P2Y6 receptor.
A short description of data set [7]: Stability assessed as half life by HPLC in presence of human 1321N1 cell membranes. It is filed as ADME, cell-based. A digest of the protocol:
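Nucleotide (10 μL of 2 mg/mL aqueous stock) mixed with 90 μL of astrocytoma cell membrane suspension in Dulbecco's PBS pH 7.4 (final protein 14.9 μg/mL), incubated at 37°C. At intervals, aliquots were diluted tenfold in water or 5 mM TBAP and analysed by reverse-phase HPLC (TBAP–acetonitrile gradient). Half-life was taken from peak area.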

The target in another data set is P2Y purinoceptor 4 (Homo sapiens, UniProt P51582). Nature of the data set: Agonist activity at human recombinant P2Y4 receptor expressed in human 1321N1 cells assessed as [3H]inositol phosphate production by scintillation proximity assay. Type of data set: functional, cell-based. Summed up:
as §1

The target of data set [8] is T2, P2Y purinoceptor 6. Kind of data set: Agonist activity at human recombinant P2Y6 receptor expressed in human 1321N1 cells assessed as [3H]inositol phosphate production up to 10 uM by scintillation proximity assay. It is filed as functional, cell-based. A digest of the protocol: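 Human 1321N1 astrocytoma cells stably expressing the human P2Y2 or P2Y6 receptor, seeded at 20,000 cells/well two days before assay. Inositol lipids labelled for 16 h with 1.0 μCi myo-[3H]inositol in serum-free, inositol-free DMEM. Agonist added in HEPES pH 7.3/HBSS with LiCl, 30 min at 37°C. Stopped with ice-cold 50 mM formic acid; [3H]inositol phosphates counted by scintillation proximity assay. Triplicates.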

For orientation: EC50 means the concentration that produces a half-maximal response.

Molecules are shown by their SMILES.

Chain of P2Y purinoceptor 4 (P51582 whole entry): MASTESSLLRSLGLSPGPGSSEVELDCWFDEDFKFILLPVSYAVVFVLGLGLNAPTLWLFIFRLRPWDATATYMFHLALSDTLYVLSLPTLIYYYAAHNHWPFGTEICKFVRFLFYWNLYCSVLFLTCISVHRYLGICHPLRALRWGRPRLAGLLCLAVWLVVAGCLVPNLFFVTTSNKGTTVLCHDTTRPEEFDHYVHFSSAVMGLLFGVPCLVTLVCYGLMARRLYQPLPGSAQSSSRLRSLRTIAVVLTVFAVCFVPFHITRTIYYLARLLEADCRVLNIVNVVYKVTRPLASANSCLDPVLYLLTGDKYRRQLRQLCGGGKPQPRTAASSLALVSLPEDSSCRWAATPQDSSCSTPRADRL

In the case of `CO/N=c1/ccn([C@@H]2O[C@H](COP(=O)(O)CP(=O)(O)O)[C@@H](O)[C@H]2O)c(=O)[nH]1`, the Activity on P2Y purinoceptor 2 [1] is under 50%.

In the case of `O=c1[nH]c(=O)n([C@@H]2O[C@H](COP(=O)(O)OP(=O)(O)OP(=O)(O)O[C@H]3O[C@H](CO)[C@@H](O)[C@H](O)[C@H]3O)[C@@H](O)[C@H]2O)cc1I`, on P2Y purinoceptor 6 [2], the EC50 was 4690 nM.

Turning to `CCN(CC)CC.CO/N=c1/ccn([C@@H]2O[C@H](COP(=O)(O)OP(=O)(O)OP(=O)(O)OC[C@H]3O[C@@H](n4ccc(=O)[nH]c4=O)[C@H](O)[C@@H]3O)[C@@H](O)[C@H]2O)c(=O)[nH]1`, the t1/2 in [3] was 120 h; in data set [7], 23 h. In addition, the EC50 is 170 nM at P2Y purinoceptor 2 [4], 12 nM at P2Y purinoceptor 6 [2] and 790 nM at P2Y purinoceptor 4. Also, the Ratio EC50 in the data set filed under Homo sapiens [5] came to 14; in the data set filed under Homo sapiens [6], 66.

For the compound `O=C(Cn1c(=O)ccn([C@@H]2O[C@H](COP(=O)(O)OP(=O)(O)OP(=O)(O)O[C@H]3O[C@H](CO)[C@@H](O)[C@H](O)[C@H]3O)[C@@H](O)[C@H]2O)c1=O)c1ccccc1`, the EC50 at P2Y purinoceptor 6 [2] was over 10000 nM. Also, the Activity on P2Y purinoceptor 6 [8] was under 50%.

`O=c1ccn([C@@]23C[C@H]2[C@H](COP(=O)(O)OP(=O)(O)OP(=O)(O)O)[C@@H](O)[C@H]3O)c(=O)[nH]1`: the EC50 on P2Y purinoceptor 2 [4] was found to be 80 nM; on P2Y purinoceptor 6 [2] it was 1370 nM; at P2Y purinoceptor 4 it was 300 nM.

On to `CONc1ccn([C@@H]2O[C@H](COP(=O)(O)OP(=O)(O)OP(=O)(O)OC[C@H]3O[C@@H](n4ccc(NOC)nc4=O)[C@H](O)[C@@H]3O)[C@@H](O)[C@H]2O)c(=O)n1`, for which the EC50 stood at 2120 nM on P2Y purinoceptor 2 [4], 63 nM at P2Y purinoceptor 6 [2] and 560 nM on P2Y purinoceptor 4.

For the compound `CCO/N=c1/ccn([C@@H]2O[C@H](COP(=O)(O)OP(=O)(O)O)[C@@H](O)[C@H]2O)c(=O)[nH]1`, the EC50 on P2Y purinoceptor 2 [4] stood at 280 nM; at P2Y purinoceptor 4, 180 nM.

In the case of `CO/N=c1/ccn([C@@H]2O[C@H](COP(=O)(O)OP(=O)(O)OP(=O)(O)O[C@H]3O[C@H](CO)[C@@H](O)[C@H](O)[C@H]3O)[C@@H](O)[C@H]2O)c(=O)[nH]1`, on P2Y purinoceptor 2 [1], the Activity was under 50%. Besides, the results for the EC50 on P2Y purinoceptor 2 [4] and at P2Y purinoceptor 6 [2] were over 10000 nM and 180 nM, respectively.

Turning to `CC(C)(C)O/N=c1/ccn([C@@H]2O[C@H](COP(=O)(O)OP(=O)(O)O)[C@@H](O)[C@H]2O)c(=O)[nH]1`, the EC50 at P2Y purinoceptor 2 [4] is 3510 nM; on P2Y purinoceptor 4, 6230 nM.

For `O=c1[nH]c(=O)n([C@@H]2O[C@H](COP(=O)(O)CP(=O)(O)O)[C@@H](O)[C@H]2O)cc1I`, the EC50 at P2Y purinoceptor 6 [2] turned out to be 130 nM.

With `CCN(CC)CC.O=c1ccn([C@@H]2O[C@H](COP(=O)(O)OP(=O)(O)OP(=O)(O)Oc3ccccc3)[C@@H](O)[C@H]2O)c(=O)[nH]1`, the results for the t1/2 in data set [3] and in [7] were 164 h and 43 h, respectively. Besides, the Activity at P2Y purinoceptor 2 [1] and on P2Y purinoceptor 6 [8] was under 50% throughout. Also, the EC50 is over 10000 nM on P2Y purinoceptor 2 [4] and 2130 nM on P2Y purinoceptor 6 [2].

As for `CCN(CC)CC.O=c1ccn([C@@H]2O[C@H](COP(=O)(O)OP(=O)(O)OP(=O)(O)OC3CCCCC3)[C@@H](O)[C@H]2O)c(=O)[nH]1`, the t1/2 in [3] was 193 h; in data set [7] it was 62 h. For the same compound, the EC50 on P2Y purinoceptor 2 [4] stood at 2280 nM; at P2Y purinoceptor 6 [2], 6990 nM.

In the case of `O=c1ccn([C@@H]2O[C@H](COP(=O)(O)OP(=O)(O)OP(=O)(O)O)[C@@H](O)[C@H]2O)c(=O)[nH]1` [URIDINE TRIPHOSPHATE], the t1/2 in [3] came to 23 h; in data set [7], 31 h.

As for `CCN(CC)CC.O=c1ccn([C@@H]2O[C@H](COP(=O)(O)CP(=O)(O)OP(=O)(O)O[C@H]3O[C@H](CO)[C@@H](O)[C@H](O)[C@H]3O)[C@@H](O)[C@H]2O)c(=O)[nH]1`, the t1/2 in data set [3] was determined as 2.8 h; in data set [7] it was 19 h. Further, the EC50 at P2Y purinoceptor 6 [2] was over 10000 nM. Moreover, the Activity at P2Y purinoceptor 6 [8] was under 50%.

In the case of `CO/N=c1\ccn([C@@H]2O[C@H](COP(=O)(O)OP(=O)(O)OP(=O)(O)O)[C@@H](O)[C@H]2O)c(=O)[nH]1`, the EC50 on P2Y purinoceptor 2 [4] is 50 nM; on P2Y purinoceptor 6 [2] it was 80 nM; on P2Y purinoceptor 4, 50 nM.

Turning to `CCN(CC)CC.O=c1ccn([C@@H]2O[C@H](COP(=O)(O)OP(=O)(O)OP(=O)(O)O[C@H]3O[C@H](CO)[C@@H](O)[C@H](O)[C@H]3O)[C@@H](O)[C@H]2O)c(=O)[nH]1`, the figures for the t1/2 in [3] and in [7] were 5.1 h and 29 h, respectively. Besides, on P2Y purinoceptor 6 [2], the EC50 is over 10000 nM. The Activity at P2Y purinoceptor 6 [8] was under 50%.

For the compound `CCN(CC)CC.O=c1[nH]/c(=N\OCc2ccccc2)ccn1[C@@H]1O[C@H](COP(=O)(O)OP(=O)(O)O)[C@@H](O)[C@H]1O`, the t1/2 in data set [3] is 126 h; in data set [7], 26 h. The EC50 at P2Y purinoceptor 2 [4] worked out at 2130 nM; at P2Y purinoceptor 4 it was 1150 nM. For the same compound, the figures for the Ratio EC50 in the data set filed under Homo sapiens [5] and in the data set listed under Homo sapiens [6] were 82 and 44, respectively.

In the case of `CCN(CC)CC.O=c1ccn([C@@H]2O[C@H](COP(=O)(O)CP(=O)(O)OP(=O)(O)OC[C@H]3O[C@@H](n4ccc(=O)[nH]c4=O)[C@H](O)[C@@H]3O)[C@@H](O)[C@H]2O)c(=O)[nH]1`, the results for the t1/2 in [3] and in data set [7] were 34 h and 62 h, respectively. For the same compound, the EC50 on P2Y purinoceptor 2 [4] was over 10000 nM; at P2Y purinoceptor 6 [2], 1300 nM.

As to `CCN(CC)CC.CO/N=c1/ccn([C@@H]2O[C@H](COP(=O)(O)OP(=O)(O)O)[C@@H](O)[C@H]2O)c(=O)[nH]1`, the t1/2 was determined as 116 h in data set [3] and 55 h in data set [7]. Further, the EC50 is 3600 nM on P2Y purinoceptor 2 [4] and 6450 nM on P2Y purinoceptor 4.

For `O=c1ccn([C@@H]2O[C@H](COP(=O)(O)CP(=O)(O)O)[C@@H](O)[C@H]2O)c(=O)[nH]1`, the EC50 at P2Y purinoceptor 6 [2] came to 700 nM.

Turning to `O=c1[nH]c(=O)n([C@@H]2O[C@H](COP(=O)(O)OP(=O)(O)O)[C@@H](O)[C@H]2O)cc1I`, at P2Y purinoceptor 6 [2], the EC50 came out at 15 nM.

On to `CO/N=c1/ccn([C@@H]2O[C@H](COP(=O)(O)OP(=O)(O)OP(=O)(O)Oc3ccccc3)[C@@H](O)[C@H]2O)c(=O)[nH]1`, for which the Activity on P2Y purinoceptor 2 [1] is under 50%. The figures for the EC50 on P2Y purinoceptor 2 [4] and on P2Y purinoceptor 6 [2] were over 10000 nM and 3490 nM, respectively.
